High-throughput results as filed in PubChem BioAssay.
An excerpt weighted towards active compounds, which were near 5.8% of everything screened.
ROMK primary – modulators of human ROMK potassium channel; P48048; AID 1918; B-score at 10 µM; hit rate 2% among 130,000; Tet-inducible ROMK, thallium flux fluorescence; actives lie on both sides;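 active = signal ratio slope over the read window, or its plate-corrected B-score, at least 3 SD from the plate mean, either direction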;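 note: B-score of the F/F0 ratio slope over 7 to 12 s after thallium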
14-3-3 Bad PPI – disrupts binding of bovine 14-3-3 zeta to phospho-Bad peptide; TR-FRET 14-3-3zeta/Dy647-pBad peptide displacement, 1 h; hit rate 0.71% among 220,000; inhibition, % at 21.7 µM; P63103;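 active = inhibition above about 70%, limit read from the data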;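 note: 0% = full 14-3-3 plus peptide FRET controls and 100% = background without 14-3-3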
Target sequence (P63103 whole entry, looked up): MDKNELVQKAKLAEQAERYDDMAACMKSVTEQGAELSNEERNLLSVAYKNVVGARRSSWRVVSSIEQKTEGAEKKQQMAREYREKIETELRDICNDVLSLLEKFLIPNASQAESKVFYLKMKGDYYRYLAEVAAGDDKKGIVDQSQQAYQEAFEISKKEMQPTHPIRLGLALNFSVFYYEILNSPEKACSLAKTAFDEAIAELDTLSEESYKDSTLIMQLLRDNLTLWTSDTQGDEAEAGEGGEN
RBBP9 inhibitor – human RBBP9 hydrolase inhibition. O75884. recombinant RBBP9, FP-Rh probe fluorescence polarization. inhibition, % at 7.94 µM. hit rate 0.2% among 220,000. AID 1515;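 active = inhibition above the campaign mean of all tested compounds plus 3 SD, cut at about 14% in these data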;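 note: plate controls were DMSO wells with RBBP9 for no effect and wells lacking RBBP9 protein for full effect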
Target sequence (O75884 whole entry, looked up): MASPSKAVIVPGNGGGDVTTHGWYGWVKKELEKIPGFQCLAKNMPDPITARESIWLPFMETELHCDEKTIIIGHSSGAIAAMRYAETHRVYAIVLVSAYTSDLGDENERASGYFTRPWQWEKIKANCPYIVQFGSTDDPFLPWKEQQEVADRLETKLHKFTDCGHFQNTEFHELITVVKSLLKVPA
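System: RBBP9 protein / Buffer or medium: Tris/NaCl buffer pH 8.0 with 0.1% Pluronic / Probe or stimulus: Serine-hydrolase probe FP-Rh, 375 nM pre-mixing / Dosing: 7.94 µM single dose, 0.794% DMSO / Times: enzyme-compound preincubation 30 min, then probe labeling 45 min, 25 °C / Technique: fluorescence polarization (mP), excitation 525 nm, emission 598 nm / Replication: singlicate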
KCC2 mod – modulators of human KCC2 chloride dependent transport; KCC2 cells, thallium flux FluoZin-2 fluorescence; B-score of Tl+ flux slope (higher = more flux/activation; lower = inhibition) at 10 µM; hit rate 2.2% among 190,000;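 active = thallium flux slope and its plate-corrected score both differing from the plate sample mean at a set confidence after two filtering rounds, in either direction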;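 note: slope of fluorescence scaled to starting intensity during 10 to 20 s after thallium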
WT yeast gro inh – growth inhibition of WT yeast, mitochondrial fusion screen. mitochondrial fusion phenotypic screen, WT strain. inhibition, % at 10 µM. hit rate 2.1% among 190,000; in the data active = inhibition above about 58%; tested in S. cerevisiae
p47phox inh – inhibitors of human p47phox binding; P14598; hit rate 0.53% among 220,000; inhibition, % at 24.7 µM; p47phox/p22phox peptide binding, fluorescence polarization, 2 h;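 active = inhibition above about 30%, limit read from the data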;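 note: 0% = p47phox with labelled peptide and 100% = labelled peptide alone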
* hit, by the source's call; i = inactive; x = no result given; [ ] = another dose, or the depositor's remark.

SMILES	ROMK primary	14-3-3 Bad PPI	RBBP9 inhibitor	KCC2 mod	WT yeast gro inh	p47phox inh
O=C(Nc1ccccc1F)Nc1ccccc1OC(F)F	-0.36	-4	-3	-1.4	5	-10
COc1ccc(C(=O)C[n+]2ccc3c(c2)nnn3-c2ccccc2)cc1	-0.25	12	-4	1.5	6	-3
Cc1c(O)cc2c(c1O)C(=O)CC(c1ccc(O)cc1)O2 (centres undefined)	x	37	-6	0.11	4	-33
CCCCNC(=O)C1CCN(S(=O)(=O)c2cnc[nH]2)CC1	x	-3	-1	0.25	71*	-8
COC(=O)C1=C(O)C(C(=O)OC)C(c2ccc(C)cc2)C(C#N)(C#N)C1c1ccc(C)cc1 (centres undefined)	x	-2	-13	x	67*	1
CCCOc1ccc(-c2nc(-c3ccc(N)cc3)cs2)cc1	x	-2	-7	0.66	x	-6
COc1ccccc1OCCC(=O)OCC(=O)c1[nH]c(C)c(C(C)=O)c1C	0.57	-1	-7	-0.017	4	-6
CCc1nc2sc3c(c2c(=O)n1N)CC(C)(C)OC3	-0.38	-8	1	-0.02	-11	-9
Cc1c(CN(C)C)c2c(n1C)C(=O)c1ccc(Br)cc1-2	-1.5	21	-4	x	-3	3
O=c1[nH]c(-c2ccccc2Cl)nc2c1sc(=S)n2-c1ccccc1	-0.093	71*	-4	-2.5	-4	-6
CNc1ccccc1C(C)(C)c1cc(-c2cccc(Br)c2)no1	-0.08	-3	-28	0.15	73*	-229
COc1ccc(C)cc1NC(=O)c1ccccc1NS(=O)(=O)c1ccc(Cl)s1	-3.7*	2	-7	-3.6*	84*	-21
CC1(C)CC(c2nc(-c3ccccc3)cs2)CCS1 (centres undefined)	x	-3	0	0.26	61*	-9
C=CCSc1nc2c(c(C3CC=CCC3)c1C#N)CCC2 (centres undefined)	x	10	3	0.27	61*	3
COc1ccc(CNC(=O)Nc2ccc(C)cc2)cc1	x	3	-3	1.6	-7	-1
CCc1cc(=O)oc2cc3occ(-c4ccc(OC)c(F)c4)c3cc12	x	94*	-4	-0.011	-18	47*
COCc1cc(CN2CCCC2)c(O)c2ncccc12	0.84	6	4	x	3	-10
CCCCc1ccc(NC(=S)NCc2ccc(OC)cc2)cc1	0.044	-9	0	0.18	72*	1
CC(C)N(C)CCOC(=O)C1COc2ccccc2O1 (centres undefined)	0.68	-4	-5	i	x	-7
Cc1[nH]c2ccccc2c1C(=O)COC(=O)c1ccc([N+](=O)[O-])s1	-0.42	12	4	0.083	98*	-6
O=C(OCc1nc2ccccc2s1)c1cccc(S(=O)(=O)N2CCOCC2)c1	x	1	-9	-5.1*	-1	-18
CN(C)CCCNc1cc(C(C)(C)C)nc2c(-c3ccc(Cl)cc3)cnn12	-0.0016	79*	-6	0.65	x	65*
Cc1ccc2c(c1)C1C=CCC1C(C(=O)O)N2 (centres undefined)	1.2	86*[fluorescence artefact?]	-1	-0.25	3	6
Cc1ccc(NC(=S)Nc2ccc(Cl)c(Cl)c2)c(OC(F)F)c1	x	-6	-7	-0.076	80*	-9
c1ccc(-c2cn(-c3ccccc3)c3[n+]2CCS3)cc1	-0.61	6	-1	0.63	28	0
SMILES	ROMK primary	14-3-3 Bad PPI	RBBP9 inhibitor	KCC2 mod	WT yeast gro inh	p47phox inh
COC(=O)Cn1nc(-c2ccc(C)cc2)c2ccccc2c1=O	0.34	-17	-2	-1.4	64*	-9
O=C(Nc1ccccc1C(=O)NCc1ccc(Cl)cc1)c1ccco1	x	34	-1	-0.078	3	31*
COCCn1nnnc1C(c1ccccc1OC)N1CCN(c2ccccc2F)CC1 (centres undefined)	x	74*	-7	-0.33	-7	-3
CSc1ccccc1NC(=S)NC1CCCCC1	0.024	-4	-6	-0.049	0	-10
COc1cc(C(=O)NCCCNc2nc3cc(C)cc(C)c3cc2C#N)cc(OC)c1OC	x	7	-7	-0.35	16	-7
Cc1nn(-c2ccccc2)c(Cl)c1/C=N/NC(N)=O	0.48	2	-3	1.2	x	-10
O=C(Cc1coc(-c2ccc(F)cc2)n1)NCc1ccccc1	-0.38	-2	-8	-2.6*	-4	-1
Cc1cc(C)nc(NC(=O)c2ccc(COc3ccccc3Cl)cc2)c1	-0.23	-13	-4	0.21	65*	-21
O=C(OCc1ccccc1)c1cn(-c2ccccc2)nc1-c1ccncc1	x	4	-5	0.37	11	-14
Cc1cc(Sc2nc(N)ncc2[N+](=O)[O-])ncn1	0.014	-4	0	0.1	-13	-7
COc1ccc(CC(=O)N2CCC(Nc3nc4ccccc4n3Cc3ccc(F)cc3)CC2)cc1	-4*	-5	-10	-0.21	10	-1
Cc1cccc(Nc2nc(N)c([N+](=O)[O-])c(N3CCN(C)CC3)n2)c1	x	-5	-5	-0.2	-1	-3
CCSc1n[nH]c2nc3c(c(=O)n12)C1(CCCCC1)Cc1ccccc1-3	x	-2	-6	-1.3	x	-20
Cc1ccc2nc(-c3ccccc3)c(CN3CCN(c4ccccc4F)CC3)n2c1	-0.03	-18	-7	-0.3	83*	4
Cc1occc1C(=O)NNC1=CC(=O)CC(C)(C)C1	-0.085	-21	-1	0.028	-10	-16
Cc1cc(-c2nnc(CCC(=O)NC(C)c3ccc(F)cc3)o2)no1 (centres undefined)	0.029	9	2	x	3	-1
Cc1ccsc1-c1n[nH]c(=S)n1CC(C)C	1.3	-6	-5	0.018	8	-97
COc1ccc(CSCCNC(=S)Nc2ccccc2)cc1Cl	-1.8	-24	-6	-0.17	77*	-4
C=CCSc1nnc(NC(=O)COc2ccc3ccccc3c2)s1	x	5	3	-1.3	86*	-11
Cc1ccc(-c2c(C(=O)N(C)Cc3ccccc3)oc(=O)c3ccccc23)cc1	-1.6	0	-8	-0.4	67*	-5
Cc1ccc(-c2nc(NCc3ccco3)c3ccccc3n2)cc1	x	2	-10	-0.19	67*	-35
O=C(CCCCCNC(=S)Nc1ccc(Cl)cc1)C[N+](=O)[O-]	0.61	-14	-6	0.46	9	-8
CC(C)Cn1nc(NC(=O)C(C)(C)C)c2cc3ccccc3nc21	0.28	53	1	-1.6	0	-21
COC(=O)Cc1ccc(N(Cc2ccccc2F)S(=O)(=O)c2ccc(C)cc2)cc1	-0.66	6	-3	-0.54	72*	-1
Cn1ccc(C(=O)NC(=S)N2CCSCC2)n1	x	-8	-9	0.36	x	-3
